PMC4203403 (Journal of Medicinal Chemistry, 2014)
Read-outs that look alike come from different tables or passages of the source.

Columns and labels:
CB1 receptor [1] = molecular target: T1, CB1 receptor (Homo sapiens, UniProt P21554); experiment: ERK1/2 phosphorylation immunoblotting in HEK293 cells expressing CB1; format: cell-based; settings: for pertussis toxin (PTX) sensitivity of induced ERK1/2 phosphorylation: PTX pretreatment; for pertussis toxin (PTX) sensitivity of induced ERK1/2 phosphorylation / effect of β-arrestin 1 knockdown on induced ERK1/2 phosphorylation: result in words; for effect of β-arrestin 1 knockdown on induced ERK1/2 phosphorylation: siRNA targeting β-arrestin 1; for modulator concentration at which ERK1/2 phosphorylation reached a plateau: in the presence of 0.2 μM CP55,940, 5 min
T1 sequence (P21554 whole entry): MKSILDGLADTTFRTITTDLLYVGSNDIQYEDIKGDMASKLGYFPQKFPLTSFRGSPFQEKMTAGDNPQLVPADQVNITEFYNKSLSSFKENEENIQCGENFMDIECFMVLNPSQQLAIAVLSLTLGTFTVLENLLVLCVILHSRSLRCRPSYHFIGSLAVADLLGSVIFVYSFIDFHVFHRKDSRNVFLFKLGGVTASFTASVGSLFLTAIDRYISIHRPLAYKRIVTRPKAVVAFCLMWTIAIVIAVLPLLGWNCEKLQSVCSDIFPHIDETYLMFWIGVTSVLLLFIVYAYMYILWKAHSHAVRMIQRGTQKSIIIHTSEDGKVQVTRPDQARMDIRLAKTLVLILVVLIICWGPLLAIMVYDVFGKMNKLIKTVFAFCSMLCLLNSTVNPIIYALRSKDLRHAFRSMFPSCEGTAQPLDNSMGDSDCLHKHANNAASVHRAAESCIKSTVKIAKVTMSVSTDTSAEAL

CB1 receptor [2] = molecular target: T1, CB1 receptor; experiment: Radioligand binding assay with [3H]CP55,940; settings: for α: binding cooperativity factor: [3H]CP55,940 as orthosteric ligand, ND = no detectable modulation of [3H]CP55,940 binding using up to 32 μM
How it was run: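 CB1 was transiently expressed in HEK293 cells by calcium phosphate transfection, and membranes were harvested 24 h later. […] Nonspecific binding was measured with 1 μM CP55,940. Read-out was GF/C filtration and scintillation counting. Run in duplicate, ≥3 experiments; KB and α fitted by nonlinear regression.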

CB1 receptor [3] = molecular target: T1, CB1 receptor; experiment: CP55,940-induced [35S]GTPγS binding assay, HEK293 cell membranes expressing CB1; format: biochemical; settings: result in words
CB1 receptor [4] = molecular target: T1, CB1 receptor; settings: [3H]CP55,940 as orthosteric ligand; given for comparison; cited from earlier work

## CCCCCCC(C)(C)c1ccc([C@@H]2C[C@H](O)CC[C@H]2CCCO)c(O)c1 [CP55,940, 2-[(1R,2R,5R)-5-hydroxy-2-(3-hydroxypropyl)cyclohexyl]-5-(2-methyloctan-2-yl)phenol, reference compound]
CB1 receptor [1]
  pertussis toxin (PTX) sensitivity of induced ERK1/2 phosphorylation: substantially attenuated by pertussis toxin (PTX)
  effect of β-arrestin 1 knockdown on induced ERK1/2 phosphorylation: not by β-arrestin knockdown

## CCCCCCc1c(C(=O)NCCc2ccc(N(C)C)cc2)[nH]c2ccc(Cl)cc12 [Compound 12f, 5-Chloro-N-(4-(dimethylamino)phenethyl)-3-hexyl-1H-indole-2-carboxamide]
CB1 receptor [2]
  α: binding cooperativity factor: 5.1
CB1 receptor [3]
  effect on CP55,940-induced G-protein coupling activity (GTPγS binding): concentration-dependent inhibition of agonist-induced GTPγS binding
CB1 receptor [1]
  pertussis toxin (PTX) sensitivity of induced ERK1/2 phosphorylation: PTX insensitive
  modulator concentration at which ERK1/2 phosphorylation reached a plateau: 5 µM
  effect of β-arrestin 1 knockdown on induced ERK1/2 phosphorylation: substantial inhibition of ERK1/2 phosphorylation

## CCCc1c(C(=O)NCCc2ccc(N(C)C)cc2)[nH]c2ccc(Cl)cc12 [Compound 12d, 5-Chloro-N-(4-(dimethylamino)phenethyl)-3-propyl-1H-indole-2-carboxamide]
CB1 receptor [2]
  α: binding cooperativity factor: 24.5
CB1 receptor [3]
  effect on CP55,940-induced G-protein coupling activity (GTPγS binding): concentration-dependent inhibition of agonist-induced GTPγS binding
CB1 receptor [1]
  modulator concentration at which ERK1/2 phosphorylation reached a plateau: 5 µM
  effect of β-arrestin 1 knockdown on induced ERK1/2 phosphorylation: substantial inhibition of ERK1/2 phosphorylation

## CCCCCc1c(C(=O)NCCc2ccc(N(C)C)cc2)[nH]c2ccc(Cl)cc12 [Compound 5, 5-chloro-N-(4-(dimethylamino)phenethyl)-3-pentyl-1H-indole-2-carboxamide]
CB1 receptor [4]
  α: binding cooperativity factor: 16.5

## CCc1c(C(=O)NCCc2ccc(N(C)C)cc2)[nH]c2cc(Cl)ccc12 [Compound 21a, N-(4-(Dimethylamino)phenethyl)-3-ethyl-6-chloro-1H-indole-2-carboxamide]
CB1 receptor [2]
  α: binding cooperativity factor: 16.0

## CCc1c(C(=O)NCCc2ccc(N(C)C)cc2)[nH]c2cc(F)ccc12 [Compound 21b, N-(4-(Dimethylamino)phenethyl)-3-ethyl-6-fluoro-1H-indole-2-carboxamide]
CB1 receptor [2]
  α: binding cooperativity factor: 22.9

## CCCc1c(C(=O)NCCc2ccc(N3CCCCC3)cc2)[nH]c2ccc(Cl)cc12 [Compound 12a, 5-Chloro-N-(4-(piperidin-1-yl)phenethyl)-3-propyl-1H-indole-2-carboxamide]
CB1 receptor [2]
  α: binding cooperativity factor: 26.7

## CCCCCc1c(C(=O)NCCc2ccc(N3CCCCC3)cc2)[nH]c2ccc(Cl)cc12 [Compound 2, 5-chloro-3-pentyl-N-(4-(piperidin-1-yl)phenethyl)-1H-indole-2-carboxamide, reference compound]
CB1 receptor [1]
  modulator concentration at which ERK1/2 phosphorylation reached a plateau: 10 µM
  effect of β-arrestin 1 knockdown on induced ERK1/2 phosphorylation: substantial inhibition of ERK1/2 phosphorylation
CB1 receptor [4]
  α: binding cooperativity factor: 17.6

## CCc1c(C(=O)NCCc2ccc(N3CCCCC3)cc2)[nH]c2ccc(Cl)cc12 [Compound 1, 5-Chloro-3-ethyl-N-(4-(piperidin-1-yl)phenethyl)-1H-indole-2-carboxamide]
CB1 receptor [4]
  α: binding cooperativity factor: 6.9

## CCc1c(C(=O)NCCc2ccc(N(C)C)cc2)[nH]c2ccc(Cl)cc12 [Compound 4, 5-chloro-N-(4-(dimethylamino)phenethyl)-3-ethyl-1H-indole-2-carboxamide]
CB1 receptor [4]
  α: binding cooperativity factor: 19.7

## CCc1c(C(=O)NCCc2ccc(N(C)C)cc2)[nH]c2ccc(OC)cc12 [Compound 21d, N-(4-(Dimethylamino)phenethyl)-3-ethyl-5-methoxy-1H-indole-2-carboxamide]
CB1 receptor [2]
  α: binding cooperativity factor: 11.9

## CCc1c(C(=O)NCCc2ccc(N(C)C)cc2)[nH]c2cc(OC)ccc12 [Compound 21c, N-(4-(Dimethylamino)phenethyl)-3-ethyl-6-methoxy-1H-indole-2-carboxamide]
CB1 receptor [2]
  α: binding cooperativity factor: 6.2

## CCc1c(C(=O)NCCCc2ccc(N(C)C)cc2)[nH]c2ccc(Cl)cc12 [Compound 26, 5-Chloro-N-(3-(4-(dimethylamino)phenyl)propyl)-3-ethyl-1H-indole-2-carboxamide]
CB1 receptor [2]; result in words
  allosteric modulation of orthosteric agonist CP55,940 binding: loss of allosteric modulation

## CCCCc1c(C(=O)NCCc2ccc(N(C)C)cc2)[nH]c2ccc(Cl)cc12 [Compound 12e, 3-Butyl-5-chloro-N-(4-(dimethylamino)phenethyl)-1H-indole-2-carboxamide]
CB1 receptor [2]
  α: binding cooperativity factor: 12.8
